Compound activity deposited in PubChem by several laboratories.
Hits are enriched below; roughly 2.9% of the tested compounds scored in any of these assays.
SENP7 block = SENP7 protease inhibitors, primary screen, biochemical, luminescence, uHTS; AID 434973, 2010; Sentrin-specific protease 7 (Homo sapiens), Q9BQF6; actives 1.5% (n = 330,000); recombinant SENP7, Z-RLRGG-aminoluciferin luminescence, 40 min; inhibition, % at 5 µM;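 active = inhibition above about 50% at the single test dose, limit read from the data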;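 also: plate controls were DMSO with enzyme for no effect and no enzyme buffer wells for full effect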
SENP8 block-1 = SENP8 protease inhibitors, primary screen, biochemical, luminescence; Sentrin-specific protease 8 (Homo sapiens), Q96LD8; purified SENP8, Z-RLRGG-aminoluciferin cleavage; inhibition, % at 10 µM; actives 1.2% (n = 330,000); AID 2540, 2010; in the data active = inhibition above about 50%
HSP90 inh = HSP90 inhibitors, primary screen, cell lysate, luminescence. AID 1789, 2009. Heat shock protein HSP 90 (rabbit reticulocyte lysate; luciferase refolding). Rabbit reticulocyte lysate, luciferase refolding luminescence, 3 h. inhibition, % at 5.6 µM. actives 0.91% (n = 290,000);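 active = inhibition above the screen-wide mean plus 3 SD, computed separately per campaign, cut at about 16% in these data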;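 also: 0% = DMSO wells and 100% = 60 µM geldanamycin wells; inhibitors lower the luminescence because luciferase stays unfolded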
SENP6 block = SENP6 protease inhibitors, primary screen, biochemical, luminescence, uHTS | Sentrin-specific protease 6 (Homo sapiens), Q9GZR1 | Recombinant SENP6 catalytic domain, aminoluciferin luminescence | inhibition, % at 10 µM | actives 1.8% (n = 330,000) | AID 2599, 2010;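 active = inhibition above about 50% at the single tested dose, limit read from the data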;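 also: plate controls were DMSO wells with enzyme for no effect and DMSO wells lacking enzyme for full effect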
Target sequence (Q9GZR1 628-1112 limits assumed): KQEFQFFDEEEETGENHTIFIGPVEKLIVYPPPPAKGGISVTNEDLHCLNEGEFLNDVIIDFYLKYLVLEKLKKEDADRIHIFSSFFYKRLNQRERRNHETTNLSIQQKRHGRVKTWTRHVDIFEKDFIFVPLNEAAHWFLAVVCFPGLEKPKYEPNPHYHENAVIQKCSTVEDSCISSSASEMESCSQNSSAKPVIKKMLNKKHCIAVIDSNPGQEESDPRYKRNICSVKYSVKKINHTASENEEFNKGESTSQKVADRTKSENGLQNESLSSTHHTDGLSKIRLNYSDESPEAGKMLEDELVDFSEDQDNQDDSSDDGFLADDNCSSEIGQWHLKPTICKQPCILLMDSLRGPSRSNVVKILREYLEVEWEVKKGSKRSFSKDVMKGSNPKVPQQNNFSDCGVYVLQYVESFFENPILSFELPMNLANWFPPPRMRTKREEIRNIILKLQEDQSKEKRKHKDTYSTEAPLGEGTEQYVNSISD
SENP1 inh = human SENP1 catalytic domain inhibitors, primary screen, biochemical, FRET, uHTS; Sentrin-specific protease 1 (Homo sapiens), Q9P0U3; recombinant SENP1 catalytic domain, CyPet-SUMO1-YPet FRET cleavage; inhibition, % at 10 µM; actives 0.21% (n = 360,000); AID 624204, 2012;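 active = inhibition at least 30% at 10 µM, raw YFP signal under a set limit, fluorescence ratio 0.5 to 1.5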;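 also: 0% = enzyme with DMSO and 100% = no enzyme wells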
Target sequence (Q9P0U3 419-644 limits assumed): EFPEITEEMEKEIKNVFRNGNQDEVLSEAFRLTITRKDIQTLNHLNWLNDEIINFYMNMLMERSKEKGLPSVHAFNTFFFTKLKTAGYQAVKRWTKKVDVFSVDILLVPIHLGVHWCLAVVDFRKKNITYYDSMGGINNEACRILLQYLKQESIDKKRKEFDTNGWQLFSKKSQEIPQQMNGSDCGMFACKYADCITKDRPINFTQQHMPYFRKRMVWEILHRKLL
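System: Recombinant human SENP1 catalytic domain, His6-tagged | Incubation: Enzyme reaction for 50 min at room temperature, dark | Medium: Tris pH 8 with BME, BSA, NP40 and catalase | Also added: 25 nM SUMO1 FRET substrate | Compound: 10 µM single point, 0.5% DMSO | Measured by: FRET fluorescence in CFP and YFP emission channels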
SENP8 block-2 = human SENP8 protease inhibitors, primary screen, biochemical, fluorescence, Nedd8 protein substrate, uHTS; Sentrin-specific protease 8 (Homo sapiens), Q96LD8; recombinant SENP8; inhibition, % at 20 µM; actives 0.64% (n = 360,000); AID 602440, 2012; in the data active = inhibition mostly above about 40%, no sharp cut-off; inactive = mostly below about 27%
* = called active by the depositor; . = no result shown.

SMILES | SENP7 block | SENP8 block-1 | HSP90 inh | SENP6 block | SENP1 inh | SENP8 block-2
Cc1nn(C)c(C)c1CN(C(=O)C1CCC(=O)N(C2CCCCCC2)C1)C(C)C (stereo not given) | 13.4 | -4.5 | -7.8 | -17.6 | 1.2 | 0.3
COc1cccc(OCCNc2cc(Cl)ccc2[N+](=O)[O-])c1 | 0.6 | -2.5 | 1.0 | 0.9 | -1.8 | 23.6
O=C(O)c1cccc(N/N=C(\N=Nc2ccccc2)c2ccccc2)c1 | 7.4 | -1.9 | . | 10.9 | 1.3 | 38.3
CCc1c(C(=O)NN2C(=O)C3CCCCC3C2=O)csc1C (stereo not given) | -2.0 | -7.1 | -8.3 | -15.2 | -0.4 | 20.3
O=C(/C=C/c1ccc(Cl)cc1Cl)Nc1ccncc1 | 43.4 | 55.8* | -1.3 | 78.2* | 0.5 | 15.0
CN(C)C(/C=C/Nc1ccc(C#N)cc1)=C(C#N)C#N | 100.1* | 1.4 | 0.5 | -1.7 | -8.1 | 21.6
CN1CCN(C(=O)Cn2c(=O)oc3cc(S(=O)(=O)NCc4ccccc4)ccc32)CC1 | -10.1 | 4.1 | -0.8 | -4.0 | 3.8 | 24.5
Cc1ccc(NC2=C(NC(=O)c3ccccc3)C(=O)c3ccccc3C2=O)cc1Cl | 5.5 | 15.5 | 8.1 | 35.1 | -0.8 | 62.1*
Cc1cn([C@H]2C[C@H](O)[C@@H](CNCc3ccc(CN(C)S(C)(=O)=O)o3)O2)c(=O)[nH]c1=O | . | . | . | . | 1.3 | 5.2
CC(C)(C)n1ncc2c(=O)n(CC(=O)NCc3ccc(F)cc3)cnc21 | 5.4 | -4.1 | 16.4* | -0.7 | -2.2 | 26.9
CC(CNC(=O)CN1C(=O)COc2ccc(S(=O)(=O)N3CCCCC3)cc21)c1ccccc1 (stereo not given) | -9.7 | -9.1 | -1.9 | -22.8 | 2.9 | 10.2
O=C(Nc1ccc(NC(=O)c2ccco2)cc1)c1ccco1 | 14.3 | 6.5 | 3.7 | 7.6 | 1.2 | 6.4
COc1cccc(N2CCN(C(=O)c3ccc4nc(N5CCCCC5)sc4c3)CC2)c1 | -8.2 | 2.7 | 59.4* | 2.1 | -2.0 | -27.6
CCCCC(=O)NC(c1ccccc1OC)c1ccc2cccnc2c1O (stereo not given) | 4.9 | -1.2 | 14.2 | -11.6 | 2.6 | 22.7
O=C1c2cc(O)cc(O)c2C(=O)c2c1cc(O)c([C@@H](CO)CCO)c2O | 10.8 | 38.9 | . | 47.0 | 12.3 | -1.2
CS(=O)(=O)c1ccc2nc(NC(=O)c3ccc(Cl)cc3)sc2c1 | 8.1 | -8.6 | 3.2 | -1.6 | 1.4 | -75.6
Cc1oc2c(c1C(=O)c1ccc(Cl)cc1)C(=O)C(=O)c1ccccc1-2 | . | . | -0.6 | . | 8.1 | 113.4*
Cc1nc(-c2ccccc2)sc1-c1ccn[nH]1 | 56.4* | 47.5 | 6.7 | 61.1* | -1.1 | -391.1
COc1ccc(CNc2nc3ccccc3n2C)c(OC)c1 | 61.0* | 60.5* | -0.5 | 40.3 | 1.6 | 5.2
Brc1csc(/C=N/Nc2nc3ccccc3s2)c1 | 75.7* | 57.2* | -1.2 | 37.4 | -4.5 | -80.4
CC1=NN(c2ccccc2)C(=O)/C1=C/c1c(O)n(-c2ccc(F)cc2)[nH]c1=O | -2.4 | 31.1 | -2.1 | 57.5* | 4.0 | 30.9
O=C(NC1CCCCC1)C(c1ccccc1)N(Cc1ccco1)C(=O)c1csnn1 (stereo not given) | -3.1 | 2.8 | -1.1 | -12.7 | 1.0 | 2.9
O=[N+]([O-])c1cccc(-c2noc(-c3cccs3)n2)c1 | 75.2* | 33.9 | -6.0 | 56.3* | 2.0 | 16.6
COc1ccc(OC)cc1 | 0.7 | 4.8 | . | -3.6 | 2.6 | 37.3
COc1cccc(-c2nc(N3CCCCC3C)c3ccccc3n2)c1O (stereo not given) | 8.5 | -0.4 | 1.9 | -1.4 | 2.6 | 47.4*
SMILES | SENP7 block | SENP8 block-1 | HSP90 inh | SENP6 block | SENP1 inh | SENP8 block-2
COC1=CC(=NCl)C=CC1=NCl | . | . | . | . | 31.0 | 75.5*
COc1ccc2nc(N=Nc3ccc(N(C)C)cc3)sc2c1 | . | . | 25.5* | . | -1.3 | 32.6
COc1ccc(-c2csc(NC(=S)NC(=O)c3ccco3)n2)cc1Br | 0.8 | 1.9 | 0.9 | -15.6 | 1.4 | 24.1
COc1ccc(OC)c(NC(=O)CSc2ccc3nnc(-c4ccccn4)n3n2)c1 | -4.1 | -3.2 | -2.7 | 6.3 | 2.4 | -0.9
CCC(c1ccccc1)C(CC)c1cc(O)c(O)c(O)c1 (stereo not given) | . | . | . | . | 0.1 | 63.5*
Cc1c(/C(O)=C2\C(=O)C(=O)N(CCCN(C)C)C2c2ccccc2)cnn1-c1ccccc1 (stereo not given) | 0.1 | 0.4 | 42.0* | -7.0 | -0.3 | -17.9
Cc1ccc(S(=O)(=O)N2C[C@@H](C)[C@]3(C2)[C@H](O)[C@H](OC(=O)NC2CCCC2)C[C@H]2C(=O)N(c4ccccc4)C(=O)[C@H]23)cc1 | . | . | . | . | 0.9 | -5.4
COc1ccc(N/C=C2\CCOC2=O)cc1 | -10.5 | -17.1 | 2.3 | -11.5 | 2.8 | 6.6
CCOC(=O)c1nn(-c2ccccc2)c2nnc(Cc3ccccc3)c(=O)n12 | 8.1 | -6.5 | -1.1 | -6.0 | 0.8 | 4.0
CCCCn1c(NC(=O)c2ccc(F)cc2)c(C#N)c2nc3ccccc3nc21 | 18.9 | 95.2* | . | 92.2* | . | .
CCn1ncc(Br)c1C(=O)Nc1c(C)nn(Cc2c(F)c(F)c(F)c(F)c2F)c1C | 2.7 | -1.8 | -1.6 | 2.6 | 1.1 | 8.4
COC(=O)[C@@]12CCCCN1[C@H](c1ccc(-c3cccc(Cl)c3)c(OC)c1)[C@H]1C(=O)N(C)C(=O)[C@H]12 | 1.9 | -4.0 | . | -17.2 | -1.8 | 7.0
O=c1[nH]c(-c2ccccc2)ncc1Oc1ccccc1 | 1.9 | 2.2 | . | -13.4 | 1.6 | 11.8
COC(=O)c1sccc1NC(=O)/C=C/c1ccc(Cl)cc1 | 94.7* | 57.8* | 3.2 | 74.1* | 2.8 | -40.0
COC(=O)c1sccc1NC(=O)c1cc2c(s1)CCCC2 | 55.5* | 29.3 | -2.2 | 42.8 | 1.2 | -97.9
CC(=O)N1CCN(c2ccc([N+](=O)[O-])c(NCC3CCCO3)c2)CC1 (stereo not given) | 6.7 | -1.5 | -1.3 | 1.6 | 2.1 | 35.9
CSc1ccc(/C=N/NC(=O)CNc2cccc3ccccc23)cc1 | 40.5 | 47.5 | 5.0 | 73.5* | -39.5 | -295.1
CC1=NN(c2ccccc2)C(=O)/C1=C/c1ccc(Cl)cc1 | 49.6 | 26.8 | 5.2 | 40.8 | 1.1 | 41.4*
Cc1ccc(/C(N)=N/OC(=O)c2ccc3ccccc3c2)cc1 | 49.4 | -12.7 | -0.6 | -11.3 | -0.5 | -10.6
CCOc1cc(-c2noc(-c3cccnc3)n2)ccc1OC | 3.8 | -3.0 | -4.5 | -18.2 | -3.9 | 4.0
O=[N+]([O-])c1ccc(N=Nc2c(O)[nH]c3ccc(F)cc23)cc1 | 11.8 | 2.9 | 0.7 | -5.5 | 49.5* | 30.7
CC1=NN(c2ccc(N)cc2)C(=O)C1 | 17.9 | 4.7 | 14.5 | 27.7 | -1.9 | 67.5*
CCS(=O)(=O)c1nc(S(=O)(=O)c2ccc(C)cc2)c(NCCCN2CCOCC2)s1 | -1.4 | 4.2 | 1.5 | -4.4 | 3.7 | 8.9
Cc1ccc(C(=O)Nc2ccc(O)cc2C(=O)O)cc1C | 24.2 | 24.5 | 1.3 | 46.1 | 1.5 | 17.9
